Activity calls are given as the source filed them. The rule behind the calls is not given here.

The test system of one assay is Plasmodium yoelii. The assay can be described thus: Antimalarial activity against chloroquine-resistant Plasmodium yoelii N-67infected in Swiss Albino mouse assessed as mouse survival on day 28 at 100 mg/kg, po once daily for 7 days measured on day 4 post infection. More on the design: dose 100 mg/kg.
Conditions: not given
The assay is classed as functional, organism-based. The method in brief: (§1)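 P. yoelii N-67 (innately CQ-resistant) infection in Swiss albino mice (22 ± 2 g), 1 × 10^6 parasitized RBC on day 0. Groups of five dosed orally once daily from day 0, 100 mg/kg/day as aqueous suspension with a few drops of Tween 80. Parasitaemia read from thin blood smears every four days. % suppression uses the group mean vs untreated controls. Survival and cure (no parasitaemia) tracked to day 28.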
On to `CCCCCCCCN(CCCCCCCC)CCC[C@H](C)Nc1ccnc2cc(Cl)ccc12`, for which the outcome was inactive.

For `CCCCCCCCN(CCCCCCCC)CCC[C@@H](C)Nc1ccnc2cc(Cl)ccc12`, the result was inactive.

For `C[C@H](CCCN1CCN(C)CC1)Nc1ccnc2cc(Cl)ccc12`, the outcome was Active.

Consider `C[C@H](CCCN1CCCC1)Nc1ccnc2cc(Cl)ccc12`, for which the result was inactive.

Consider `C[C@@H](CCCN1CCN(C)CC1)Nc1ccnc2cc(Cl)ccc12`, for which the outcome was Active.

For the next assay, the system named is Plasmodium yoelii. The assay can be described thus: Antimalarial activity against chloroquine-resistant Plasmodium yoelii N-67infected in Swiss Albino mouse assessed as mouse cured on day 28 at 100 mg/kg, po once daily for 4 days measured on day 4 post infection. The assay is classed as functional, organism-based. More on the design: dose 100 mg/kg.
Conditions: not given
The method in brief:
as §1
On to `C[C@@H](CCCN1CCOCC1)Nc1ccnc2cc(Cl)ccc12`, for which the outcome was inactive.

Another assay concerns Plasmodium yoelii. Briefly: Antimalarial activity against chloroquine-resistant Plasmodium yoelii N-67infected in Swiss Albino mouse assessed as mouse survival on day 28 at 100 mg/kg, po once daily for 4 days measured on day 4 post infection. The assay is classed as functional, organism-based. More on the design: dose 100 mg/kg.
Conditions: not given
The procedure, abridged:
as §1
For the compound `C[C@@H](CCCN1CCOCC1)Nc1ccnc2cc(Cl)ccc12`, the result was Active.

Test system in a further assay: not listed separately
The assay can be described thus: Binding affinity to hematin in 40% aqueous DMSO and 20 mM HEPES buffer at pH 7.5 at 25 degC.
Conditions: not given
Compound `CCN(C)CCC[C@H](C)Nc1ccnc2cc(Cl)ccc12` yielded a log K of 5.61.

`C[C@H](CCCN(C)C)Nc1ccnc2cc(Cl)ccc12` yielded a log K of 5.77.

`CCN(C)CCC[C@@H](C)Nc1ccnc2cc(Cl)ccc12` gave a log K of 3.63.

`CCCCCCCCN(CCCCCCCC)CCC[C@H](C)Nc1ccnc2cc(Cl)ccc12` registered a log K of 5.58.

Consider `CCCCCCCCN(CCCCCCCC)CCC[C@@H](C)Nc1ccnc2cc(Cl)ccc12`, for which the log K was 5.02.

The compound `C[C@H](CCCN1CCN(C)CC1)Nc1ccnc2cc(Cl)ccc12` gave a log K of 5.53.

In turn, `C[C@H](CCCN1CCCC1)Nc1ccnc2cc(Cl)ccc12` had a log K of 6.02.

The compound `C[C@@H](CCCN1CCOCC1)Nc1ccnc2cc(Cl)ccc12` gave a log K of 6.

Compound `C[C@@H](CCCN1CCN(C)CC1)Nc1ccnc2cc(Cl)ccc12` gave a log K of 4.73.

Test system in a further assay: not listed separately
Briefly: Selectivity index, ratio of CC50 for african green monkey Vero cells to IC50 for chloroquine-sensitive Plasmodium falciparum. The assay is classed as functional.
Conditions: not given
In the case of `CCN(C)CCC[C@H](C)Nc1ccnc2cc(Cl)ccc12`, the “Selectivity Index” value is 26389.

Regarding `C[C@H](CCCN(C)C)Nc1ccnc2cc(Cl)ccc12`, the “Selectivity Index” value turned out to be 28483.

As for `CCN(C)CCC[C@@H](C)Nc1ccnc2cc(Cl)ccc12`, the “Selectivity Index” value was found to be 15838.

Consider `CCCCCCCCN(CCCCCCCC)CCC[C@H](C)Nc1ccnc2cc(Cl)ccc12`, for which the “Selectivity Index” value was 103.94.

Consider `CCCCCCCCN(CCCCCCCC)CCC[C@@H](C)Nc1ccnc2cc(Cl)ccc12`, for which the “Selectivity Index” value stood at 44.28.

Turning to `C[C@H](CCCN1CCN(C)CC1)Nc1ccnc2cc(Cl)ccc12`, the “Selectivity Index” value is 18245.

In the case of `C[C@H](CCCN1CCCC1)Nc1ccnc2cc(Cl)ccc12`, the “Selectivity Index” value was 14140.

With `C[C@@H](CCCN1CCOCC1)Nc1ccnc2cc(Cl)ccc12`, the “Selectivity Index” value is recorded as 19256.

`C[C@@H](CCCN1CCN(C)CC1)Nc1ccnc2cc(Cl)ccc12`: the “Selectivity Index” value amounted to 14744.

In a further assay the test system is Plasmodium falciparum. The assay can be described thus: Antiplasmodial activity against chloroquine-resistant Plasmodium falciparum K1 by Malaria SYBR Green I-nucleic acid staining based fluorescence assay. The assay is classed as functional, organism-based.
Conditions: not given
The procedure, abridged:
(§2)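 SYBR Green I fluorescence assay (MSF). DMSO stock at 5 mg/mL, two-fold serial dilutions in RPMI-1640-FBS, tested in duplicate wells. Parasitized erythrocytes (0.8% parasitaemia, 1.0% cell suspension) incubated 72 h at 37 °C under 5% CO2. Lysis buffer with SYBR Green I added, 1 h at 37 °C. Fluorescence read at 485/530 nm.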
Regarding `CCN(C)CCC[C@H](C)Nc1ccnc2cc(Cl)ccc12`, the IC50 (commonly the concentration needed to halve the response being measured) worked out at 258 nM.

`C[C@H](CCCN(C)C)Nc1ccnc2cc(Cl)ccc12` had an IC50 of 202 nM.

As for `CCN(C)CCC[C@@H](C)Nc1ccnc2cc(Cl)ccc12`, half-maximal inhibition (IC50) was put at 287 nM.

`CCCCCCCCN(CCCCCCCC)CCC[C@H](C)Nc1ccnc2cc(Cl)ccc12` registered an IC50 of 7.95 nM.

On to `CCCCCCCCN(CCCCCCCC)CCC[C@@H](C)Nc1ccnc2cc(Cl)ccc12`, for which the IC50 came to 126 nM.

In turn, `C[C@H](CCCN1CCN(C)CC1)Nc1ccnc2cc(Cl)ccc12` yielded an IC50 of 105 nM.

For `C[C@H](CCCN1CCCC1)Nc1ccnc2cc(Cl)ccc12`, the midpoint of inhibition, the IC50, lay at 125 nM.

For the compound `C[C@@H](CCCN1CCOCC1)Nc1ccnc2cc(Cl)ccc12`, the IC50 was 56.8 nM.

`C[C@@H](CCCN1CCN(C)CC1)Nc1ccnc2cc(Cl)ccc12` gave an IC50 of 21.8 nM.

The test system of a further assay is Plasmodium yoelii. Briefly: Antimalarial activity against chloroquine-resistant Plasmodium yoelii N-67infected in Swiss Albino mouse assessed as suppression of parasitemia at 100 mg/kg, po once daily for 4 days measured on day 4 post infection. The assay is classed as functional. As to conditions: N-67, 96 h. The procedure, abridged:
as §1
Regarding `C[C@@H](CCCN1CCOCC1)Nc1ccnc2cc(Cl)ccc12`, the inhibition in vivo (usually the percentage by which the read-out fell short of the control) at 100 mg/kg came out at 99.6%.

A further assay concerns Plasmodium yoelii. The assay can be described thus: Antimalarial activity against chloroquine-resistant Plasmodium yoelii N-67infected in Swiss Albino mouse assessed as mouse cured on day 28 at 100 mg/kg, po once daily for 7 days measured on day 4 post infection. The assay is classed as functional, organism-based. More on the design: dose 100 mg/kg.
Conditions: not given
The procedure, abridged:
as §1
Take `CCCCCCCCN(CCCCCCCC)CCC[C@H](C)Nc1ccnc2cc(Cl)ccc12`: the result was inactive.

With `CCCCCCCCN(CCCCCCCC)CCC[C@@H](C)Nc1ccnc2cc(Cl)ccc12`, the result was inactive.

For `C[C@H](CCCN1CCCC1)Nc1ccnc2cc(Cl)ccc12`, the outcome was inactive.

The next assay deals with Plasmodium falciparum. The assay can be described thus: Resistance index, ratio of IC50 for chloroquine-resistant Plasmodium falciparum K1 to IC50 for chloroquine-sensitive Plasmodium falciparum 3D7. The assay is classed as functional.
Conditions: not given
The procedure, abridged:
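Resistance index computed as IC50 (K1) / IC50 (3D7). Both IC50s come from the 72 h SYBR Green I fluorescence assay on P. falciparum-infected erythrocytes, run with two-fold serial dilutions in duplicate wells.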
As for `CCN(C)CCC[C@H](C)Nc1ccnc2cc(Cl)ccc12`, the “Ratio IC50” value came out at 20.85.

Regarding `C[C@H](CCCN(C)C)Nc1ccnc2cc(Cl)ccc12`, the “Ratio IC50” value was determined as 33.74.

As to `CCN(C)CCC[C@@H](C)Nc1ccnc2cc(Cl)ccc12`, the “Ratio IC50” value turned out to be 36.92.

Consider `CCCCCCCCN(CCCCCCCC)CCC[C@H](C)Nc1ccnc2cc(Cl)ccc12`, for which the Ratio IC50 came to 0.084.

Consider `CCCCCCCCN(CCCCCCCC)CCC[C@@H](C)Nc1ccnc2cc(Cl)ccc12`, for which the “Ratio IC50” value was 1.6.

On to `C[C@H](CCCN1CCN(C)CC1)Nc1ccnc2cc(Cl)ccc12`, for which the “Ratio IC50” value came to 15.2.

Take `C[C@H](CCCN1CCCC1)Nc1ccnc2cc(Cl)ccc12`: the “Ratio IC50” value came to 12.23.

As to `C[C@@H](CCCN1CCOCC1)Nc1ccnc2cc(Cl)ccc12`, the “Ratio IC50” value was found to be 4.05.

Turning to `C[C@@H](CCCN1CCN(C)CC1)Nc1ccnc2cc(Cl)ccc12`, the “Ratio IC50” value was determined as 1.53.

A further assay deals with Plasmodium yoelii. The assay can be described thus: Antimalarial activity against chloroquine-resistant Plasmodium yoelii N-67infected in Swiss Albino mouse assessed as suppression of parasitemia at 100 mg/kg, po once daily for 7 days measured on day 4 post infection.
Conditions: not given
The assay is classed as functional. The procedure, abridged:
as §1
In the case of `CCCCCCCCN(CCCCCCCC)CCC[C@H](C)Nc1ccnc2cc(Cl)ccc12`, the inhibition in vivo at 100 mg/kg is 14.5%.

For `CCCCCCCCN(CCCCCCCC)CCC[C@@H](C)Nc1ccnc2cc(Cl)ccc12`, the inhibition in vivo at 100 mg/kg was found to be 9.5%.

For the compound `C[C@H](CCCN1CCN(C)CC1)Nc1ccnc2cc(Cl)ccc12`, the inhibition in vivo at 100 mg/kg was 100%.

On to `C[C@H](CCCN1CCCC1)Nc1ccnc2cc(Cl)ccc12`, for which the inhibition in vivo at 100 mg/kg amounted to 100%.

On to `C[C@@H](CCCN1CCN(C)CC1)Nc1ccnc2cc(Cl)ccc12`, for which the inhibition in vivo at 100 mg/kg is 100%.

A further assay has as its system Plasmodium falciparum. Briefly: Antiplasmodial activity against chloroquine-sensitive Plasmodium falciparum 3D7 by Malaria SYBR Green I-nucleic acid staining based fluorescence assay.
Conditions: not given
The assay is classed as functional, organism-based. The method in brief: as §2
`CCN(C)CCC[C@H](C)Nc1ccnc2cc(Cl)ccc12`: it took 12.4 nM to reach half-maximal inhibition (IC50).

Consider `C[C@H](CCCN(C)C)Nc1ccnc2cc(Cl)ccc12`, for which it took 6 nM to reach half-maximal inhibition (IC50).

`CCN(C)CCC[C@@H](C)Nc1ccnc2cc(Cl)ccc12`: the half-maximal inhibitory concentration (IC50) is 7.78 nM.

Compound `CCCCCCCCN(CCCCCCCC)CCC[C@H](C)Nc1ccnc2cc(Cl)ccc12` came in with an IC50 of 94.8 nM.

For the compound `CCCCCCCCN(CCCCCCCC)CCC[C@@H](C)Nc1ccnc2cc(Cl)ccc12`, the IC50 was 78.6 nM.

Compound `C[C@H](CCCN1CCN(C)CC1)Nc1ccnc2cc(Cl)ccc12` had an IC50 of 6.92 nM.

`C[C@H](CCCN1CCCC1)Nc1ccnc2cc(Cl)ccc12` showed an IC50 of 10.2 nM.

As for `C[C@@H](CCCN1CCOCC1)Nc1ccnc2cc(Cl)ccc12`, the midpoint of inhibition, the IC50, lay at 14 nM.

`C[C@@H](CCCN1CCN(C)CC1)Nc1ccnc2cc(Cl)ccc12` displayed a 50% inhibitory concentration (IC50) of 14.2 nM.

In another assay the target is Heme. Briefly: Binding affinity to heme assessed as inhibition of 1-oleoyl-rac-glycerol-induced beta-hematin polymerization by UV spectrophotometry.
Conditions: not given
With `CCN(C)CCC[C@H](C)Nc1ccnc2cc(Cl)ccc12`, the IC50 is 150000 nM.

`C[C@H](CCCN(C)C)Nc1ccnc2cc(Cl)ccc12`: the IC50 turned out to be 190000 nM.

Regarding `CCN(C)CCC[C@@H](C)Nc1ccnc2cc(Cl)ccc12`, the IC50 worked out at 140000 nM.

`CCCCCCCCN(CCCCCCCC)CCC[C@H](C)Nc1ccnc2cc(Cl)ccc12`: the IC50 is 200000 nM.

Consider `CCCCCCCCN(CCCCCCCC)CCC[C@@H](C)Nc1ccnc2cc(Cl)ccc12`, for which the IC50 amounted to 190000 nM.

Turning to `C[C@H](CCCN1CCN(C)CC1)Nc1ccnc2cc(Cl)ccc12`, the half-maximal inhibitory concentration (IC50) amounted to 180000 nM.

Turning to `C[C@H](CCCN1CCCC1)Nc1ccnc2cc(Cl)ccc12`, the IC50 is 140000 nM.

As for `C[C@@H](CCCN1CCOCC1)Nc1ccnc2cc(Cl)ccc12`, the IC50 is 190000 nM.

As to `C[C@@H](CCCN1CCN(C)CC1)Nc1ccnc2cc(Cl)ccc12`, the IC50 was 140000 nM.

Source of the values: ChEMBL document CHEMBL3352664 (Bioorg Med Chem, 2014).
